According to ChEMBL document CHEMBL4834441, “Design, synthesis and biological evaluation of a series of iron and copper chelating deferiprone derivatives as new agents active against Candida albicans” (Bioorg Med Chem Lett, 2021):
Values after ≈ are worked out from the molar mass of the structure shown. Each block holds one molecule with its values, some of them ahead of it. Active and inactive are the calls of the source.

Legend:
Candida albicans [1] = experiment: Antibiofilm activity against Candida albicans ATCC 10231 assessed as inhibition of biofilm formation; format: functional
How it was run: (§1)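 C. albicans ATCC 10231 biofilm, tested during formation and as mature (48 h) biofilm; compounds tested up to 128 μg/mL. BMIC50 taken as lowest concentration giving 50% decrease of biofilm relative to untreated growth control; three independent experiments in triplicate, median reported.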

[2] = Metal chelating activity assessed as Fe3+-compound complex formation by UV-visible spectrophotometry
How it was run: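 Stoichiometry of ligand–Fe3+ complex found by Job's method of continuous variations from UV titration spectra, Job's plot read at 302 nm; stability constant (logKstab) then calculated by UV–Vis spectroscopy for the determined stoichiometry.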

Candida albicans [3] = experiment: Antifungal activity against Candida albicans ATCC 10231; format: functional
How it was run: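 Planktonic C. albicans ATCC 10231 cells; compounds tested up to 128 μg/mL. MIC50 defined as lowest concentration producing 50% growth inhibition; three independent experiments, each in triplicate, values given as median.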

Candida albicans [4] = experiment: Antibiofilm activity against Candida albicans ATCC 10231 assessed as reduction in mature biofilm; format: functional; how it was run: as §1
Candida albicans [5] = experiment: Antibiofilm activity against Candida albicans ATCC 10231 assessed as inhibition of biofilm formation in presence of Cu2+; format: functional, organism-based; conditions: dose 8-128 µg/ml
How it was run: (§2)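 C. albicans ATCC 10231 biofilm-formation assay run in culture medium enriched with increasing concentrations of Fe3+ or Cu2+. BMIC50 is the lowest drug concentration giving a 50% decrease of biofilm relative to the untreated growth control. Three independent experiments in triplicate; data reported as percentage of inhibition ± standard deviation.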

[6] = Toxicity in Galleria mellonella larvae assessed as survival at 256 ug/ml measured after 72 hrs relative to control; conditions: at 256 µg/mL
How it was run: (§3)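 G. mellonella larvae were injected with 20 μL of compound in sterile water containing less than 1% v/v DMSO, into the last left pro-leg. Doses were 32–512 µg/mL. Survival was scored at 24, 48 and 72 h and is given as the mean percentage of three independent experiments.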

Candida albicans [7] = experiment: Antibiofilm activity against Candida albicans ATCC 10231 assessed as inhibition of biofilm formation in presence of Fe3+; format: functional, organism-based; conditions: dose 8-128 µg/ml; how it was run: as §2
[8] = Toxicity in Galleria mellonella larvae assessed as survival at 64 ug/ml measured after 48 hrs relative to control; conditions: at 64 µg/mL; how it was run: as §3
[9] = Toxicity in Galleria mellonella larvae assessed as survival at 128 ug/ml measured after 48 hrs relative to control; conditions: at 128 µg/mL; how it was run: as §3
[10] = Toxicity in Galleria mellonella larvae assessed as survival at 256 ug/ml measured after 48 hrs relative to control; conditions: at 256 µg/mL; how it was run: as §3
[11] = Toxicity in Galleria mellonella larvae assessed as survival at 128 ug/ml measured after 72 hrs relative to control; conditions: at 128 µg/mL; how it was run: as §3
[12] = Toxicity in Galleria mellonella larvae assessed as survival at 64 ug/ml measured after 72 hrs relative to control; conditions: at 64 µg/mL; how it was run: as §3
[13] = Toxicity in Galleria mellonella larvae assessed as survival at 64 ug/ml measured after 24 hrs relative to control; conditions: at 64 µg/mL; how it was run: as §3
[14] = Toxicity in Galleria mellonella larvae assessed as survival at 512 ug/ml measured after 72 hrs relative to control; conditions: at 512 µg/mL; how it was run: as §3
[15] = Metal chelating activity assessed as Cu2+-compound complex formation by UV-visible spectrophotometry
How it was run: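 UV–Vis spectroscopic titration of the ligand with Cu2+. The stability constant was calculated from the spectra once the 1:1 stoichiometry was known, and is reported as logKstab ±.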

[16] = Toxicity in Galleria mellonella larvae assessed as survival at 512 ug/ml measured after 48 hrs relative to control; conditions: at 512 µg/mL; how it was run: as §3
[17] = Toxicity in Galleria mellonella larvae assessed as survival at 128 ug/ml measured after 24 hrs relative to control; conditions: at 128 µg/mL; how it was run: as §3
[18] = Metal chelating activity assessed as stoichiometry ratio of 1:1 for Fe3+-compound complex formation by UV-visible spectrophotometry
[19] = Toxicity in Galleria mellonella larvae assessed as survival at 256 ug/ml measured after 24 hrs relative to control; conditions: at 256 µg/mL; how it was run: as §3
[20] = Toxicity in Galleria mellonella larvae assessed as survival at 512 ug/ml measured after 24 hrs relative to control; conditions: at 512 µg/mL; how it was run: as §3
[21] = Toxicity in Galleria mellonella larvae assessed as survival at 32 ug/ml measured after 48 hrs relative to control; conditions: at 32 µg/mL; how it was run: as §3
[22] = Toxicity in Galleria mellonella larvae assessed as survival at 32 ug/ml measured after 72 hrs relative to control; conditions: at 32 µg/mL; how it was run: as §3
[23] = Toxicity in Galleria mellonella larvae assessed as survival at 32 ug/ml measured after 24 hrs relative to control; conditions: at 32 µg/mL; how it was run: as §3
[24] = Metal chelating activity assessed as stoichiometry ratio of 1:1 for Cu2+-compound complex formation by UV-visible spectrophotometry

Compound: Cc1c(OCc2ccccc2)c(=O)ccn1CCCCc1ccccc1
MBIC50 (Candida albicans [1]): >128 µg/mL | Activity [2]: Active | MIC50 (Candida albicans [3]): > 128 µg/mL | MBIC50 (Candida albicans [4]): >128 µg/mL

Compound: Cc1c(O)c(=O)ccn1CCCCc1ccccc1.Cl
inhibition (Candida albicans [5]): Dose-Dependent Effect | survival at 72 h [6]: 100% | inhibition (Candida albicans [7]): Dose-Dependent Effect | survival at 48 h [8]: 100% | survival at 48 h [9]: 100% | MBIC50 (Candida albicans [1]): 16 µg/mL | Activity [2]: Active | survival at 48 h [10]: 100% | survival at 72 h [11]: 100% | survival at 72 h [12]: 100% | survival at 24 h [13]: 100% | survival at 72 h [14]: 86% | Activity [15]: Active | MIC50 (Candida albicans [3]): 16 µg/mL | survival at 48 h [16]: 96% | survival at 24 h [17]: 100% | Activity [18]: Active | survival at 24 h [19]: 100% | survival at 24 h [20]: 100% | MBIC50 (Candida albicans [4]): >128 µg/mL | survival at 48 h [21]: 100% | survival at 72 h [22]: 100% | survival at 24 h [23]: 100% | Activity [24]: Active

Compound: Cc1c(OCc2ccccc2)c(=O)ccn1CCCCCCn1ccc(=O)c(OCc2ccccc2)c1C
MBIC50 (Candida albicans [1]): >128 µg/mL | MIC50 (Candida albicans [3]): > 128 µg/mL | MBIC50 (Candida albicans [4]): >128 µg/mL

Compound: Cc1c(O)c(=O)ccn1C [DEFERIPRONE]
MBIC50 (Candida albicans [1]): 32 µg/mL | MIC50 (Candida albicans [3]): 128 µg/mL (≈ 920 µM) | MBIC50 (Candida albicans [4]): 128 µg/mL

Compound: Cc1c(O)c(=O)ccn1CCCn1ccnc1.Cl
MBIC50 (Candida albicans [1]): >128 µg/mL | MIC50 (Candida albicans [3]): > 128 µg/mL | MBIC50 (Candida albicans [4]): >128 µg/mL

Compound: Cc1c(OCc2ccccc2)c(=O)ccn1CCCc1ccccc1
MBIC50 (Candida albicans [1]): >128 µg/mL | MIC50 (Candida albicans [3]): > 128 µg/mL | MBIC50 (Candida albicans [4]): >128 µg/mL

Compound: Cc1c(OCc2ccccc2)c(=O)ccn1CCCCCn1ccc(=O)c(OCc2ccccc2)c1C
MBIC50 (Candida albicans [1]): >128 µg/mL | MIC50 (Candida albicans [3]): > 128 µg/mL | MBIC50 (Candida albicans [4]): >128 µg/mL

Compound: Cc1c(OCc2ccccc2)c(=O)ccn1CCCn1ccnc1
MBIC50 (Candida albicans [1]): >128 µg/mL | MIC50 (Candida albicans [3]): > 128 µg/mL | MBIC50 (Candida albicans [4]): >128 µg/mL

Compound: Cc1c(OCc2ccccc2)c(=O)ccn1CCCCn1ccc(=O)c(OCc2ccccc2)c1C
MBIC50 (Candida albicans [1]): 128 µg/mL | MIC50 (Candida albicans [3]): > 128 µg/mL | MBIC50 (Candida albicans [4]): >128 µg/mL

Compound: COc1ccccc1Cn1ccc(=O)c(OCc2ccccc2)c1C
MBIC50 (Candida albicans [1]): >128 µg/mL | MIC50 (Candida albicans [3]): > 128 µg/mL | MBIC50 (Candida albicans [4]): >128 µg/mL

Second part, led by results:

MIC50 (Candida albicans [3]): > 128 µg/mL
Compound: Cc1c(OCc2ccccc2)c(=O)ccn1CCCCNC(=O)Cc1ccc(CC(C)C)cc1
MBIC50 (Candida albicans [1]): 64 µg/mL | MBIC50 (Candida albicans [4]): >128 µg/mL

MIC50 (Candida albicans [3]): > 128 µg/mL
Compound: Cc1c(O)c(=O)ccn1CCCCNC(=O)Cc1ccccc1
MBIC50 (Candida albicans [1]): >128 µg/mL | MBIC50 (Candida albicans [4]): >128 µg/mL

Activity [2]: Active | MIC50 (Candida albicans [3]): > 128 µg/mL
Compound: Cc1c(OCc2ccccc2)c(=O)ccn1CCCCNC(=O)C(C)c1ccc(CC(C)C)cc1 (centres undefined)
MBIC50 (Candida albicans [1]): 32 µg/mL | MBIC50 (Candida albicans [4]): >128 µg/mL

MIC50 (Candida albicans [3]): 8 µg/mL (≈ 21.6 µM)
Compound: Cc1c(O)c(=O)ccn1CCCCNC(=O)Cc1ccc(CC(C)C)cc1
MBIC50 (Candida albicans [1]): 64 µg/mL | MBIC50 (Candida albicans [4]): 128 µg/mL

Activity [2]: Active | Activity [15]: Active | MIC50 (Candida albicans [3]): 4 µg/mL (≈ 10.4 µM)
Compound: Cc1c(O)c(=O)ccn1CCCCNC(=O)C(C)c1ccc(CC(C)C)cc1 (centres undefined)
MBIC50 (Candida albicans [1]): 128 µg/mL | MBIC50 (Candida albicans [4]): >128 µg/mL

MIC50 (Candida albicans [3]): > 128 µg/mL
Compound: Cc1c(OCc2ccccc2)c(=O)ccn1CCCCNC(=O)C(C)c1ccc(C(=O)c2ccccc2)cc1 (centres undefined)
MBIC50 (Candida albicans [1]): >128 µg/mL | MBIC50 (Candida albicans [4]): >128 µg/mL

MIC50 (Candida albicans [3]): > 128 µg/mL
Compound: Cc1c(O)c(=O)ccn1CCCCCn1ccc(=O)c(O)c1C.Cl.Cl
MBIC50 (Candida albicans [1]): 128 µg/mL | MBIC50 (Candida albicans [4]): >128 µg/mL

MIC50 (Candida albicans [3]): > 128 µg/mL
Compound: Cc1c(O)c(=O)ccn1CCCCn1ccc(=O)c(O)c1C.Cl.Cl
MBIC50 (Candida albicans [1]): >128 µg/mL | MBIC50 (Candida albicans [4]): >128 µg/mL

MIC50 (Candida albicans [3]): > 128 µg/mL
Compound: Cc1c(OCc2ccccc2)c(=O)ccn1CCCCNC(=O)Cc1ccccc1
MBIC50 (Candida albicans [1]): >128 µg/mL | MBIC50 (Candida albicans [4]): >128 µg/mL

MIC50 (Candida albicans [3]): > 128 µg/mL
Compound: Cc1c(O)c(=O)ccn1CCCCCCn1ccc(=O)c(O)c1C.Cl.Cl
MBIC50 (Candida albicans [1]): >128 µg/mL | MBIC50 (Candida albicans [4]): >128 µg/mL

MIC50 (Candida albicans [3]): 32 µg/mL
Compound: Cc1c(O)c(=O)ccn1CCCc1ccccc1.Cl
MBIC50 (Candida albicans [1]): 32 µg/mL | MBIC50 (Candida albicans [4]): >128 µg/mL

MIC50 (Candida albicans [3]): > 128 µg/mL
Compound: COc1ccccc1Cn1ccc(=O)c(O)c1C.Cl
MBIC50 (Candida albicans [1]): >128 µg/mL | MBIC50 (Candida albicans [4]): >128 µg/mL

MIC50 (Candida albicans [3]): > 128 µg/mL
Compound: Cc1c(O)c(=O)ccn1CCCCNC(=O)C(C)c1ccc(C(=O)c2ccccc2)cc1 (centres undefined)
MBIC50 (Candida albicans [1]): 128 µg/mL | MBIC50 (Candida albicans [4]): >128 µg/mL
